This passage reports MNTC, MIC and CPE-inhibitory concentration results from ChEMBL document CHEMBL1240443, “A study of cytotoxicity of novel chlorokojic acid derivatives with their antimicrobial and antiviral activities” (Eur J Med Chem, 2010).

Converted amounts (≈) assume the structure as drawn.

Series [1] is described as follows: Cytotoxicity against african green monkey Vero cells after 48 hrs. The settings on record: chlorocebus sabaeus. The series is classed as cell-based. Put shortly: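 Confluent cell monolayers exposed to two-fold (Log2) dilutions of each sample (51.2–0.012 µg/mL) in EMEM, 5% CO2, 37 °C, 48 h. Scored by light microscopy against untreated cultures; rows damaging all cells counted toxic. Maximum non-toxic concentration (MNTC, µg/mL) taken as highest concentration leaving cells unaffected. Vero grown in EMEM/10% fetal calf serum with streptomycin/penicillin.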

Series [2] deals with Klebsiella pneumoniae. The series can be described thus: Antimicrobial activity against extended spectrum beta lactamase expressing Klebsiella pneumoniae by spectrophotometry. Format: functional. Put shortly:
(§1)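 Broth microdilution in Mueller–Hinton broth. Two-fold dilutions from 256 to 0.125 µg/mL. Inoculum 10^5 c.f.u./mL, diluted from a McFarland 0.5 culture. Incubated at 35 °C for 24 h and 48 h in a humid chamber, triplicate.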

Series [3] concerns Escherichia coli. The series can be described thus: Antimicrobial activity against Escherichia coli ATCC 35218 by spectrophotometry. The series is classed as functional. Put shortly: as §1
Series [4] has as its system Proteus mirabilis. As to the kind of experiment: Antimicrobial activity against extended spectrum beta lactamase expressing Proteus mirabilis by spectrophotometry. Format: functional. Put shortly: as §1
The test system of series [5] is Enterococcus faecalis. The series can be described thus: Antimicrobial activity against Enterococcus faecalis ATCC 29212 by spectrophotometry. Format: functional. Put shortly: as §1
Series [6] relates to Acinetobacter baumannii. As to the kind of experiment: Antimicrobial activity against Acinetobacter baumannii RSKK 02026 by spectrophotometry. The series is classed as functional. Summed up: as §1
The subject of series [7] is Enterococcus faecalis. The series can be described thus: Antimicrobial activity against cephalosporin-resistant Enterococcus faecalis by spectrophotometry. Format: functional. Summed up: as §1
The test system of series [8] is Bacillus subtilis. As to the kind of experiment: Antimicrobial activity against Bacillus subtilis ATCC 6633 by spectrophotometry. The series is classed as functional. Put shortly: as §1
Series [9] concerns Proteus mirabilis. As to the kind of experiment: Antimicrobial activity against Proteus mirabilis ATCC 7002 by spectrophotometry. The series is classed as functional. Summed up: as §1
Series [10] has as its system Bacillus subtilis. The series can be described thus: Antimicrobial activity against ceftriaxone-resistant Bacillus subtilis by spectrophotometry. The series is classed as functional. Summed up:
as §1

Series [11] has as its system Escherichia coli. The series can be described thus: Antimicrobial activity against extended spectrum beta lactamase expressing Escherichia coli by spectrophotometry. The series is classed as functional. Put shortly:
as §1

Series [12] concerns Pseudomonas aeruginosa. As to the kind of experiment: Antimicrobial activity against trimethoprim-sulfamethoxazole and tazobactum-induced Pseudomonas aeruginosa by spectrophotometry. The series is classed as functional. Put shortly:
as §1

For the next series, the system named is Candida parapsilosis. The series can be described thus: Antifungal activity against Candida parapsilosis ATCC 22019 by spectrophotometry. Format: functional. To be noted: Lodderomyces parapsilosis. Summed up: (§2)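 Yeast broth microdilution in RPMI-1640 with L-glutamine, buffered to pH 7 with MOPS. Inoculum 10^5 c.f.u./mL, prepared by the spectrophotometric method. Two-fold dilutions from 256 to 0.125 µg/mL. Incubated at 35 °C for 24 h and 48 h in a humid chamber, triplicate.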

The next series relates to Candida albicans. The series can be described thus: Antifungal activity against Candida albicans ATCC 10231 by spectrophotometry. The series is classed as functional. Summed up:
as §2

Series [13] deals with Pseudomonas aeruginosa. The series can be described thus: microbe, parasite or virus in culture. To be noted: ATCC 10145.
Series [14] relates to Acinetobacter baumannii. The series can be described thus: Antimicrobial activity against cephalosporin-resistant Acinetobacter baumannii by spectrophotometry. The series is classed as functional. Summed up: as §1
A further series has as its system Human respirovirus 3. The series can be described thus: Antiviral activity against parainfluenza-3 virus infected in Vero cells assessed as reduction of virus-induced cytopathic effect. Format: functional. Summed up:
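Vero cells grown in EMEM with 10% fetal calf serum. Two-fold dilutions from 51.2 to 0.012 µg/mL, with PI-3 added at its TCID50-based titre, held 2 h at 37 °C in 5% CO2. CPE scored by microscope against untreated controls, giving the CPE-inhibitory concentration range.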

Series [15] concerns Klebsiella pneumoniae. The series can be described thus: Antimicrobial activity against Klebsiella pneumoniae RSKK 574 by spectrophotometry. The series is classed as functional. Put shortly:
as §1

Series [16] can be described thus: Cytotoxicity against MDBK cells after 48 hrs. The series is classed as cell-based, Bos taurus. The settings on record: cattle.
The next series deals with Staphylococcus aureus. As to the kind of experiment: Antimicrobial activity against methicillin-resistant Staphylococcus aureus by spectrophotometry. The series is classed as functional. Put shortly: as §1

For the compound `O=c1cc(CCl)oc(CN2CCC(O)(c3ccc(Br)cc3)CC2)c1O`, the MNTC at 48 h in series [1] came to 0.8 µg/mL; in series [16] it was 0.4 µg/mL. For the same compound, the MIC is 64 mg/L (≈ 149 µM) with Klebsiella pneumoniae [2]; 4 mg/L (≈ 9.33 µM) with Escherichia coli [3]; 64 mg/L (≈ 149 µM) with Proteus mirabilis [4]; 16 mg/L (≈ 37.3 µM) against Enterococcus faecalis [5]; 4 mg/L (≈ 9.33 µM) against Acinetobacter baumannii [6]; 32 mg/L (≈ 74.6 µM) in the series on Enterococcus faecalis [7]. Further, the MIC against Bacillus subtilis [8] came to 1 mg/L (≈ 2.33 µM); in the series with Proteus mirabilis [9], 8 mg/L (≈ 18.7 µM); in the series with Bacillus subtilis [10], 2 mg/L (≈ 4.67 µM); with Escherichia coli [11] it was 64 mg/L (≈ 149 µM); with Pseudomonas aeruginosa [12] it was 16 mg/L (≈ 37.3 µM); against Candida parapsilosis it was 8 mg/L (≈ 18.7 µM). Moreover, the MIC against Candida albicans is 4 mg/L (≈ 9.33 µM); in the series on Pseudomonas aeruginosa [13], 2 mg/L (≈ 4.67 µM); in the series on Acinetobacter baumannii [14], 16 mg/L (≈ 37.3 µM); with Klebsiella pneumoniae [15] it was 4 mg/L (≈ 9.33 µM); in the series on Staphylococcus aureus, 64 mg/L (≈ 149 µM). Besides, the CPE-inhibitory concentration with Human respirovirus 3 worked out at 0.05 µg/mL.

Consider `CC(C)(C)OC(=O)N1CCN(Cc2oc(CCl)cc(=O)c2O)CC1`, for which the MNTC at 48 h worked out at 0.4 µg/mL in [1] and 0.8 µg/mL in series [16]. Also, the MIC is 64 mg/L (≈ 178 µM) in the series on Klebsiella pneumoniae [2]; 8 mg/L (≈ 22.3 µM) against Escherichia coli [3]; 64 mg/L (≈ 178 µM) against Proteus mirabilis [4]; 8 mg/L (≈ 22.3 µM) against Enterococcus faecalis [5]; 8 mg/L (≈ 22.3 µM) with Acinetobacter baumannii [6]; 128 mg/L (≈ 357 µM) with Enterococcus faecalis [7]. Further, the MIC against Bacillus subtilis [8] stood at 1 mg/L (≈ 2.79 µM); against Proteus mirabilis [9] it was 16 mg/L (≈ 44.6 µM); with Bacillus subtilis [10], 2 mg/L (≈ 5.57 µM); against Escherichia coli [11] it was 64 mg/L (≈ 178 µM); against Pseudomonas aeruginosa [12], 16 mg/L (≈ 44.6 µM); against Candida parapsilosis it was 8 mg/L (≈ 22.3 µM). The MIC came to 4 mg/L (≈ 11.1 µM) against Candida albicans; 4 mg/L (≈ 11.1 µM) against Pseudomonas aeruginosa [13]; 16 mg/L (≈ 44.6 µM) against Acinetobacter baumannii [14]; 8 mg/L (≈ 22.3 µM) with Klebsiella pneumoniae [15]; 128 mg/L (≈ 357 µM) with Staphylococcus aureus. Moreover, the CPE-inhibitory concentration in the series on Human respirovirus 3 stood at 0.2 µg/mL.

On to `O=c1cc(CCl)oc(CN2CCC(O)(c3ccc(Cl)c(C(F)(F)F)c3)CC2)c1O`, for which the MNTC at 48 h in series [1] stood at 0.4 µg/mL; in [16] it was 0.8 µg/mL. Moreover, the MIC amounted to 64 mg/L (≈ 142 µM) against Klebsiella pneumoniae [2]; 4 mg/L (≈ 8.84 µM) in the series on Escherichia coli [3]; 64 mg/L (≈ 142 µM) in the series with Proteus mirabilis [4]; 16 mg/L (≈ 35.4 µM) in the series with Enterococcus faecalis [5]; 4 mg/L (≈ 8.84 µM) against Acinetobacter baumannii [6]; 32 mg/L (≈ 70.8 µM) against Enterococcus faecalis [7]. In addition, the MIC came out at 1 mg/L (≈ 2.21 µM) in the series on Bacillus subtilis [8]; 8 mg/L (≈ 17.7 µM) with Proteus mirabilis [9]; 2 mg/L (≈ 4.42 µM) with Bacillus subtilis [10]; 64 mg/L (≈ 142 µM) against Escherichia coli [11]; 16 mg/L (≈ 35.4 µM) in the series on Pseudomonas aeruginosa [12]; 8 mg/L (≈ 17.7 µM) in the series on Candida parapsilosis. Further, the MIC in the series with Candida albicans is 4 mg/L (≈ 8.84 µM); with Pseudomonas aeruginosa [13], 2 mg/L (≈ 4.42 µM); against Acinetobacter baumannii [14], 16 mg/L (≈ 35.4 µM); against Klebsiella pneumoniae [15], 4 mg/L (≈ 8.84 µM); in the series on Staphylococcus aureus it was 64 mg/L (≈ 142 µM). The CPE-inhibitory concentration in the series on Human respirovirus 3 stood at 0.05 µg/mL.

As for `CC1COc2c(N3CCN(C)CC3)c(F)cc3c(=O)c(C(=O)O)cn1c23` (centres undefined) [OFLOXACIN], the MIC is 1 mg/L (≈ 2.77 µM) against Proteus mirabilis [4]; 1 mg/L (≈ 2.77 µM) in the series on Enterococcus faecalis [5]; 0.12 mg/L (≈ 0.332 µM) in the series with Acinetobacter baumannii [6]; 32 mg/L (≈ 88.6 µM) in the series with Enterococcus faecalis [7]; less than 0.12 mg/L with Proteus mirabilis [9]; 64 mg/L (≈ 177 µM) with Acinetobacter baumannii [14]. Moreover, the MIC against Klebsiella pneumoniae [15] was less than 0.12 mg/L; against Staphylococcus aureus it was 64 mg/L (≈ 177 µM).

As for `O=c1cc(CCl)oc(CN2CCN(Cc3ccc(Cl)c(Cl)c3)CC2)c1O`, the figures for the MNTC at 48 h in [1] and in [16] were 0.8 µg/mL and 0.4 µg/mL, respectively. Also, the MIC in the series with Klebsiella pneumoniae [2] turned out to be 4 mg/L (≈ 9.58 µM); with Escherichia coli [3], 8 mg/L (≈ 19.2 µM); in the series with Proteus mirabilis [4], 64 mg/L (≈ 153 µM); against Enterococcus faecalis [5], 16 mg/L (≈ 38.3 µM); in the series on Acinetobacter baumannii [6], 8 mg/L (≈ 19.2 µM); against Enterococcus faecalis [7], 128 mg/L (≈ 306 µM). Further, the MIC was 1 mg/L (≈ 2.39 µM) with Bacillus subtilis [8]; 16 mg/L (≈ 38.3 µM) in the series with Proteus mirabilis [9]; 2 mg/L (≈ 4.79 µM) against Bacillus subtilis [10]; 4 mg/L (≈ 9.58 µM) in the series on Escherichia coli [11]; 16 mg/L (≈ 38.3 µM) with Pseudomonas aeruginosa [12]; 8 mg/L (≈ 19.2 µM) with Candida parapsilosis. Moreover, the MIC against Candida albicans came out at 4 mg/L (≈ 9.58 µM); against Pseudomonas aeruginosa [13], 4 mg/L (≈ 9.58 µM); against Acinetobacter baumannii [14], 16 mg/L (≈ 38.3 µM); against Klebsiella pneumoniae [15], 8 mg/L (≈ 19.2 µM); in the series on Staphylococcus aureus, 128 mg/L (≈ 306 µM). Moreover, in the series with Human respirovirus 3, the CPE-inhibitory concentration amounted to 0.05 µg/mL.

For the compound `CC(=O)N1CCN(c2ccc(OCC3COC(Cn4ccnc4)(c4ccc(Cl)cc4Cl)O3)cc2)CC1` (centres undefined) [KETOCONAZOLE], the MIC against Candida parapsilosis and against Candida albicans was 1 mg/L (≈ 1.88 µM) throughout.

As for `CC(=O)C1(c2ccccc2)CCN(Cc2oc(CCl)cc(=O)c2O)CC1`, the MNTC at 48 h in series [1] and in series [16] was 0.4 µg/mL each time. In addition, the MIC with Klebsiella pneumoniae [2] is 64 mg/L (≈ 170 µM); in the series with Escherichia coli [3], 8 mg/L (≈ 21.3 µM); with Proteus mirabilis [4], 64 mg/L (≈ 170 µM); in the series on Enterococcus faecalis [5] it was 64 mg/L (≈ 170 µM); against Acinetobacter baumannii [6], 4 mg/L (≈ 10.6 µM); with Enterococcus faecalis [7], 128 mg/L (≈ 341 µM). The MIC with Bacillus subtilis [8] came to 1 mg/L (≈ 2.66 µM); in the series with Proteus mirabilis [9], 16 mg/L (≈ 42.6 µM); against Bacillus subtilis [10], 2 mg/L (≈ 5.32 µM); in the series on Escherichia coli [11] it was 64 mg/L (≈ 170 µM); against Pseudomonas aeruginosa [12] it was 16 mg/L (≈ 42.6 µM); with Candida parapsilosis, 8 mg/L (≈ 21.3 µM). In addition, the MIC with Candida albicans amounted to 4 mg/L (≈ 10.6 µM); against Pseudomonas aeruginosa [13], 4 mg/L (≈ 10.6 µM); against Acinetobacter baumannii [14], 16 mg/L (≈ 42.6 µM); against Klebsiella pneumoniae [15], 8 mg/L (≈ 21.3 µM); against Staphylococcus aureus, 128 mg/L (≈ 341 µM).
